These results are taken from paper PMC2266580 (The Journal of General Physiology, 2005).

Residue numbers refer to the chain shown, from its start. Values joined by “and” are separate entries in the source; they are usually repeats but may differ in a detail not shown here. Equal values may be shown once.

Assay type in all cases: biochemical
One assay addresses Kir6.2ΔC26 334A channel. Description: ATP inhibition of 334A channels, inside-out patch. The conditions noted are these: read-out: Ki,ATP, Xenopus oocytes, without SUR, −80 mV.
In another assay the target is Kir6.2ΔC26 333K channel. Description: ATP inhibition of 333K channels, inside-out patch. The conditions noted are these: read-out: Ki,ATP, Xenopus oocytes, without SUR, n = 6.
A further assay deals with Kir6.2ΔC26 334F channel. Description: ATP inhibition of 334F channels, inside-out patch. To be noted: read-out: Ki,ATP, Xenopus oocytes, without SUR, −80 mV.
The target of assay [1] is T1, Kir6.2ΔC26 G334 (wild type) channel (Homo sapiens, UniProt Q14654).
T1 sequence (Q14654 1-364 limits assumed): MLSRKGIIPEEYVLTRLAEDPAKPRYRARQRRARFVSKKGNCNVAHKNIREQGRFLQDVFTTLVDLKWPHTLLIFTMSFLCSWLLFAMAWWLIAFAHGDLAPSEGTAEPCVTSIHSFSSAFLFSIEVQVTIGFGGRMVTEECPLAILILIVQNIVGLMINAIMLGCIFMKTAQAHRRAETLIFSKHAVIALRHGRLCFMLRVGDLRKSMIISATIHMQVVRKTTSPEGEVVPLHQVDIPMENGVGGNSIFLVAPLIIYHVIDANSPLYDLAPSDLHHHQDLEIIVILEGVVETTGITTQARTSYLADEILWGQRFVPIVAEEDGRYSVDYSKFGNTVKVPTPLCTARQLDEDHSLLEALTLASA
Description: ATP inhibition of wild-type.

Another assay has as its target Kir6.2ΔC26 334E channel. The assay can be described thus: ATP inhibition of 334E channels, inside-out patch. To be noted: read-out: Ki,ATP, Xenopus oocytes, without SUR, −80 mV.
The target in assay [2] is T2, Kir6.2/ΔC26/G334R channel (slow burst exit gating patches) (Homo sapiens, UniProt Q14654, G334R).
T2 sequence (Q14654 1-364 G334R limits assumed): T1 sequence (Q14654 1-364 limits assumed) with G334R
To be noted: 50 μM protamine. In short, it runs like this:
(§1)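 Channels expressed in Xenopus oocytes: SUR1 plus Kir6.2 for line 1, Kir6.2ΔC26/G334R for line 2. Inside-out patches were held at −80 mV. Pipette contained (mM) 150 KCl, 10 NaCl, 1 CaCl2, 10 EGTA, 10 HEPES, pH 7.4. […] Signals filtered at 4 kHz, sampled at 20 kHz. Half-amplitude event detection, missed-event-corrected duration histogram fits, n = 5, mean ± SEM.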

Assay [3] concerns the target wild-type SUR1/Kir6.2 channel (Homo sapiens, UniProt Q14654). The conditions noted are these: 50 μM protamine. In short, it runs like this:
as §1

Sequence of wild-type SUR1/Kir6.2 channel (Q14654 whole entry): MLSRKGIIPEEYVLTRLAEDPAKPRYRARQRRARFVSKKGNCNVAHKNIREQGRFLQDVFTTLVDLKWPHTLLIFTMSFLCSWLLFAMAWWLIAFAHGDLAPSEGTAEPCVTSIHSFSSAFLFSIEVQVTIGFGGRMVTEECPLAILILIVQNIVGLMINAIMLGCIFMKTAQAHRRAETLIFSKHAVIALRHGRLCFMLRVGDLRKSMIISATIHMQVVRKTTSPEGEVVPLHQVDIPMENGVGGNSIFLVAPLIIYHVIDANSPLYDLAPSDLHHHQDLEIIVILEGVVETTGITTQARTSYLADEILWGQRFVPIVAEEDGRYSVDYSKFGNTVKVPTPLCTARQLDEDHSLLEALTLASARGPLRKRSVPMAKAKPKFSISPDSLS
Sequence of wild-type SUR1/Kir6.2 channel (Q09428 whole entry partner): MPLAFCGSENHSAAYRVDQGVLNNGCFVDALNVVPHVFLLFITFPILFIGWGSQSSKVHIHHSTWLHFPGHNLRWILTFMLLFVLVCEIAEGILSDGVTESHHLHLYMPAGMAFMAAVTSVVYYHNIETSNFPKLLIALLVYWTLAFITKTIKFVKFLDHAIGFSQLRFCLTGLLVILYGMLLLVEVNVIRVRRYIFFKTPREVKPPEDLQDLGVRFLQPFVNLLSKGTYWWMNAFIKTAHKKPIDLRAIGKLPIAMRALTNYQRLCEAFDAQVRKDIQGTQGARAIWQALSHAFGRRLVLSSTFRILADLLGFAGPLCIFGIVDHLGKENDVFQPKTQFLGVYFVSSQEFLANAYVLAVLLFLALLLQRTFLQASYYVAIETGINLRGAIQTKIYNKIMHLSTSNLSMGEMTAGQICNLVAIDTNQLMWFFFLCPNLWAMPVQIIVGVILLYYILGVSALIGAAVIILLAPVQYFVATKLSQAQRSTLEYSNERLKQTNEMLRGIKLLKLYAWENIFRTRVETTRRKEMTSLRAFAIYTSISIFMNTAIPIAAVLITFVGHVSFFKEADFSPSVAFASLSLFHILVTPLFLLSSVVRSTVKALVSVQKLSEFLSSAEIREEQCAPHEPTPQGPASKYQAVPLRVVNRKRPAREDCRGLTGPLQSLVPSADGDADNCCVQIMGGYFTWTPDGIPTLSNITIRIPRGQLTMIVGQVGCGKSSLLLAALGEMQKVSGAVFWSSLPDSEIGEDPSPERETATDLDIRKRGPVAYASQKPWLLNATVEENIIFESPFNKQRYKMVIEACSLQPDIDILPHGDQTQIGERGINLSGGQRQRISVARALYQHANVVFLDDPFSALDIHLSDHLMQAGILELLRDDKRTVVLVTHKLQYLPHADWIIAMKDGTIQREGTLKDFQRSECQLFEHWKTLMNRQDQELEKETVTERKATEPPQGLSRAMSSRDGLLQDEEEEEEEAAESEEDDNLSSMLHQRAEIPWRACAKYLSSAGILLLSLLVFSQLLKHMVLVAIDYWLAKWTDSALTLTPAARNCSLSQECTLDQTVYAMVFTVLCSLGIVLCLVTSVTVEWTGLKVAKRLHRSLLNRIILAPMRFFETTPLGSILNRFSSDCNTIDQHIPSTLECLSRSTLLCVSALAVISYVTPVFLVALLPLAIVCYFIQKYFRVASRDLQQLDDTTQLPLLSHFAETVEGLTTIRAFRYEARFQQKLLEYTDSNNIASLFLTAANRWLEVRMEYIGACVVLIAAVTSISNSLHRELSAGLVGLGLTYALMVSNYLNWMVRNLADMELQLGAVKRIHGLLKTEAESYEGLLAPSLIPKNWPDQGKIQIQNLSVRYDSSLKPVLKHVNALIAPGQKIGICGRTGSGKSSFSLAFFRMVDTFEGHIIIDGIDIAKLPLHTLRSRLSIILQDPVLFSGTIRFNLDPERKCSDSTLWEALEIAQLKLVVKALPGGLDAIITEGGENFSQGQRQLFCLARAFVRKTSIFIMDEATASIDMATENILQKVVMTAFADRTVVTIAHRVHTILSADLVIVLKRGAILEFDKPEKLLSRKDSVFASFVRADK

For `Nc1ncnc2c1ncn2[C@@H]1O[C@H](COP(=O)(O)OP(=O)([O-])OP(=O)([O-])O)[C@@H](O)[C@H]1O.[Mg+2]` [ATP], the Ki on Kir6.2ΔC26 334A channel is 2100 ± 50 µM; at Kir6.2ΔC26 333K channel, 2200 ± 300 µM; on Kir6.2ΔC26 334F channel, 3000 µM and 3100 µM; on Kir6.2ΔC26 334E channel it was 5900 ± 20 µM. Further, the “inhibition of channel activity” value in assay [1] (10 mM ATP) is “complete inhibition”. The “slope factor αH of Hill fit of ATP inhibition” value in assay [1] (wild-type channel, αH free variable) worked out at 1.0 ± 0.1.
Turning to protamine, the “mean open time after protamine” value in assay [2] (absence of ATP, n = 5, before protamine 1.9 ± 0.2 ms) is listed as 1.1 ± 0.2 ms; in assay [3] (absence of ATP, before protamine 2.1 ± 0.2 ms), 1.0 ± 0.2 ms. The “mean burst time after protamine” value in assay [2] (absence of ATP, n = 5, before protamine 80.3 ± 10.7 ms) is given as 2.6 ± 1.8 ms; in assay [3] (absence of ATP, before protamine 48.0 ± 7.4 ms), 2.6 ± 0.9 ms. The “effect on slowed gating from the burst” value in assay [2] (all 12 patches) is recorded as “fully restore the fast gating from the burst”. Further, the “effect on gating from the burst” value in assay [3] (cytoplasmic face, all six patches) was “dramatically speeded gating from the burst”.
